# Results of several laboratories.
# Protocols differ between the studies behind these lines.
# Target: Eukaryotic translation initiation factor 2-alpha kinase 3 (EIF2AK3, Homo sapiens, UniProt Q9NZJ5)
# Residues used in one study (Q9NZJ5 30-1116): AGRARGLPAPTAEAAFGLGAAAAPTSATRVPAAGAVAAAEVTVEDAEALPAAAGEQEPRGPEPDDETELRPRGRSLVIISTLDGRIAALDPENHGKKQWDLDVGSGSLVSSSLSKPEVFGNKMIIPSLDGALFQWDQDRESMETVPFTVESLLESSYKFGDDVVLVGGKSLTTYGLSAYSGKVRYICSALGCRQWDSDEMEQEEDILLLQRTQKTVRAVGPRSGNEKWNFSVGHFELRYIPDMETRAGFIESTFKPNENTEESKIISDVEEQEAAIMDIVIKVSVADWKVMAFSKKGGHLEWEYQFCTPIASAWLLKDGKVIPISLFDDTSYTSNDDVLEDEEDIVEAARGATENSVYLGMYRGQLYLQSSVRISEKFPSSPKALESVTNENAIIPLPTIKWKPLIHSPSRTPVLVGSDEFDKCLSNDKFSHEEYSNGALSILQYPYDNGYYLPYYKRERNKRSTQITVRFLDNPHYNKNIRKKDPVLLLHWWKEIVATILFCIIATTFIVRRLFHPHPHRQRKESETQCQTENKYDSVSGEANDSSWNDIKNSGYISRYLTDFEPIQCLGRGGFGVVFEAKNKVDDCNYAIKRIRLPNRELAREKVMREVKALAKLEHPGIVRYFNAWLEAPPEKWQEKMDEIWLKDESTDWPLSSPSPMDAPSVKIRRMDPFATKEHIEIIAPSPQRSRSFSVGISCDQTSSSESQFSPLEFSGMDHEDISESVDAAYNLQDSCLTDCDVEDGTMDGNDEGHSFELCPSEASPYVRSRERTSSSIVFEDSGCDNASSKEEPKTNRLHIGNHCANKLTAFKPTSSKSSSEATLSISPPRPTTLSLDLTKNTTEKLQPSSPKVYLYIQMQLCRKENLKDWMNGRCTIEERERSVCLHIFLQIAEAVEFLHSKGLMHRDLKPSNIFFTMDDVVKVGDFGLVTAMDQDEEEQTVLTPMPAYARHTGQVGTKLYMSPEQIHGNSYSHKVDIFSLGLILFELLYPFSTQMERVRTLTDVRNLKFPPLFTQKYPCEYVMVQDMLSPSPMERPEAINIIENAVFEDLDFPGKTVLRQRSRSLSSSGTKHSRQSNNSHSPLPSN
Compound,observed,action,method,concentration,quantity,value
COc1cccc2c(NCc3ccccc3)nc(-n3c(N)nc4ccccc43)nc12,target engagement in cells,inhibitor,chemoproteomics,20 mM,inhibition,-7.4%
CN1CC(Oc2cnc(C#N)cc2-c2ccn3nc(NC(=O)C4CC4)cc3c2)C1,enzyme activity,inhibitor,,1 µM,inhibition,0%
CNC(=O)c1cc2c(Oc3ccc(NC(=O)C4(C(=O)Nc5ccc(F)cc5)CC4)cc3)ccnc2cc1OC,enzyme activity,inhibitor,radiometric,1 µM,inhibition,73%
CC/C(=N\NC(=O)NCc1cccc(O)c1)c1ccc(O)c(C)c1O,enzyme activity,inhibitor,,0.1 µM,inhibition,4.2%
Cc1cnc(NC2CCOCC2)nc1-n1cnc(C(=O)NC(CN)c2cc(F)cc(Cl)c2)c1 (stereo not drawn),enzyme activity,inhibitor,radiometric,1 µM,remaining activity,101%
COc1cc(/C=C/C(=O)CC(=O)/C=C/c2ccc(O)c(OC)c2)ccc1O,enzyme activity,inhibitor,,1 µM,activity vs control,95%
CCCCNc1ncc2c(-c3ccc(F)cc3)nn(C[C@H]3CC[C@H](N)CC3)c2n1,target engagement in cells,inhibitor,chemoproteomics,20 mM,inhibition,17%
Cc1ccc(NC(=O)c2ccc(C)c(C(F)(F)F)c2)cc1C#Cc1nn(C2CCC(O)CC2)c2ncnc(N)c12 (stereo not drawn),cell-free assay,,,10 µM,remaining signal,39%
CCN(CC)c1ccc(C2=NNC(=O)CC2C)cc1[N+](=O)[O-] (stereo not drawn),enzyme activity,inhibitor,,10 µM,remaining activity,110%
CC(C)(C)c1nc2c(s1)c1nc(N)ncc1c1ccc(NS(=O)(=O)c3c(F)cccc3F)c(F)c12,enzyme activity,inhibitor,radiometric,1 µM,remaining activity,47%
Cc1cc(NC(=O)c2cccc3cc(-c4cccc5[nH]nc(N)c45)ccc23)ccc1F,enzyme activity,inhibitor,,0.1 µM,activity vs control,94%
FC(F)(F)Oc1cccc(-c2cnc3ccc(-c4ccncc4)nn23)c1,enzyme activity,inhibitor,radiometric,1 µM,activity vs control,74%
Cc1ccc(C(=O)NCc2ccsc2)cc1C#Cc1cn(C(C)C)c2ncnc(N)c12,enzyme activity,inhibitor,,1 µM,activity vs control,82%
CC(C)(C)c1nc(-c2cccc(NS(=O)(=O)c3c(F)cccc3F)c2F)c(-c2ccnc(N)n2)s1,enzyme activity,inhibitor,radiometric,1 µM,remaining activity,4%
COc1cc(Nc2cnc(C#N)c(O[C@H](C)CN(C)C)n2)ncc1-c1cnn(C)c1,enzyme activity,inhibitor,radiometric,1 µM,remaining activity,101%
